Here are results for one compound from publication PMC6800822 (Bioconjugate chemistry, 2019).

Data set [1] is classed as cell-based.
Data set [2] has as its system T98G cells. The note with it: 50 uM; cited from earlier work.
Data set [3] concerns RNA extracted from T98G cells. Nature of the data set: Interaction with total RNA extracted from T98G cells in PBS buffer.
For the next data set, the system named is MES-SA/Dx5. Nature of the data set: Nucleolus targeting in MES-SA/Dx5 cells. The data set is classed as cell-based.
Data set [4] deals with phospho-Ser139-H2AX (γH2AX). Briefly: Immunofluorescence of γH2AX. The data set is classed as cell-based. The following applies: T98G cells, 200 μM, 2 h.
The subject of a further data set is Saos-2. Briefly: Nucleolus targeting in Saos-2 cells. The data set is classed as cell-based.
In data set [5] the test system is T98G cells. Nature of the data set: Cellular uptake and distribution by fluorescence imaging. The data set is classed as cell-based. The gist of the method: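 T98G cells incubated with the test peptide at 100 or 200 μM and imaged by confocal fluorescence microscopy after 2 h. Counterstains used: Hoechst 33342 for nuclei, fibrillarin immunofluorescence for nucleoli, and ER Tracker. Localisation to lysosomes was also assessed.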

Data set [6] can be described thus: CD spectra, secondary structure inferred by DichroWeb. The data set is classed as physicochemical. The note with it: 200 μM.
The subject of the next data set is HeLa. Briefly: Nucleolus targeting in HeLa cells. The data set is classed as cell-based.

Molecules are shown by their SMILES. Square brackets hold non-standard residues; d marks the D form. Peptide text beside a SMILES is read from it. * marks the point of attachment. Acetyl(thymin-1-yl) = Cc1cn(CC(=O)*)c(=O)[nH]c1=O; NBD = O=[N+]([O-])c1ccc(*)c2nonc12

Broadly, the IC50 is the concentration that gives 50% inhibition. A lower IC50 goes with greater potency in that assay. `Cc1cn(CC(=O)N[C@H](Cc2ccccc2)C(=O)N[C@H](Cc2ccccc2)C(=O)N[C@H](CCCCN)C(=O)N[C@H](CCCCN)C(=O)N[C@H](Cc2ccccc2)C(=O)N[C@H](CCCCN)C(=O)N[C@H](CC(C)C)C(=O)N[C@H](CCCCN)C(=O)N[C@H](CC(C)C)C(=O)N[C@H](CCCCNc2ccc([N+](=O)[O-])c3nonc23)C(=O)O)c(=O)[nH]c1=O` [D-1] ({Acetyl(thymin-1-yl)}-[dF][dF][dK][dK][dF][dK][dL][dK][dL][dK](NBD)-OH; N-terminus and C-terminus assumed): half-maximal inhibition in data set [1] (IC50) required 86.2 µM. In the data set on T98G cells [2], the “Effect on cells at low concentration” value is “innocuous to the cells”. The “Interaction with RNA” value in data set [3] was “form precipitates that resist ribonuclease”. For the same compound, the Nucleolus targeting entry with MES-SA/Dx5 is recorded as “able to target nucleoli”. In addition, the “γH2AX foci formation (DNA damage)” value in data set [4] is reported as “leads to γH2AX foci formation”. For the same compound, in the data set with Saos-2, the Nucleolus targeting entry is “able to target nucleoli”. In addition, in the data set with T98G cells [5] (100 μM, fluorescence imaging), the Cell entry entry is on record as “hardly enters the cells”. Besides, the Cellular distribution result in the data set on T98G cells [5] (200 μM, 2 h, fluorescence imaging) was “bright fluorescent puncta in cell nucleus”. Also, the Lysosomal localisation result in the data set with T98G cells [5] (200 μM, fluorescence imaging) is listed as “only slightly localized in the lysosome”. In the data set with T98G cells [5] (4 °C, 1 h), the “Cellular uptake at 4 °C” value was “hardly exhibit any fluorescence”. In data set [6], this compound returned an unordered structures content of 28%, a α-helix content of 36%, a β-sheet content of 13% and a β-turns content of 23%. Moreover, the Nucleolus targeting result in the data set with HeLa is “able to target nucleoli”.
